Reference: ChEMBL document CHEMBL1135991 (J Med Chem, 2002)

What was measured:
Melanocortin receptor 5 [1] = target: T1, Melanocortin receptor 5 (Homo sapiens, UniProt P33032); experiment: Effective concentration against human melanocortin 5 receptor (hMC5R) in HEK293 cells; type: cell-based
Method in brief: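 Transfected HEK293 cells were seeded 50 000/well 48 h ahead. They were preincubated 1 min at 37 °C in EBSS with IBMX, then given varying melanotropin concentrations for 3 min at 37 °C. The reaction was stopped with ice-cold Tris/EDTA and lysates boiled 15 min. Supernatant cAMP was measured by competitive binding kit. EC50 came from a nonlinear least-squares fit; duplicate experiments, each in triplicate.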

Melanocortin receptor 4 [2] = target: T2, Melanocortin receptor 4 (Homo sapiens, UniProt P32245); experiment: Binding affinity for human Melanocortin-4 receptor (hMC4R)
T2 sequence (P32245 whole entry): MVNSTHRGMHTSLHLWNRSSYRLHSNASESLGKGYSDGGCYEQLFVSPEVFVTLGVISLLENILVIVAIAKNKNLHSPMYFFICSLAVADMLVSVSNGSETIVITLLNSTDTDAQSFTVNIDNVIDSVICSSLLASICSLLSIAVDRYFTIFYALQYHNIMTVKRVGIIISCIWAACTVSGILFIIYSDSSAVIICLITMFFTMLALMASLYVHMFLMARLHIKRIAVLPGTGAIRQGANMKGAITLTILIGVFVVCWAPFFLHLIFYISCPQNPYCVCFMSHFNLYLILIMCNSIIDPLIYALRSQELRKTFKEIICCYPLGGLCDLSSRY

Melanocortin receptor 4 [3] = target: T2, Melanocortin receptor 4; experiment: Inhibition of binding to human Melanocortin-4 receptor (hMC4R)
Melanocortin receptor 3 [4] = target: T3, Melanocortin receptor 3 (Homo sapiens, UniProt P41968); experiment: Inhibition of human Melanocortin-3 receptor (hMC3R) expressed in HEK293 cells; type: cell-based
T3 sequence (P41968 whole entry): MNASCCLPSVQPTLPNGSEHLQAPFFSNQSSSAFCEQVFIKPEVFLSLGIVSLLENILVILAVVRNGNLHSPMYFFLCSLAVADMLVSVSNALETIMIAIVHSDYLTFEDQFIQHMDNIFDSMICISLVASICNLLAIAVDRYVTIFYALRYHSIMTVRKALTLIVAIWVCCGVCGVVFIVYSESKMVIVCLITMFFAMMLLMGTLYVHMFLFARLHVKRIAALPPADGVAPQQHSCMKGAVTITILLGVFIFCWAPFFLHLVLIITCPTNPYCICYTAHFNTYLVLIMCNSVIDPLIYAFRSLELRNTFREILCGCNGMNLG

Melanocortin receptor 5 [5] = target: T1, Melanocortin receptor 5; experiment: Binding affinity for human melanocortin 5 receptor (hMC5R) expressed in HEK293 cells; type: cell-based
Melanocortin receptor 3 [6] = target: T3, Melanocortin receptor 3; experiment: Binding affinity for human Melanocortin-3 receptor (hMC3R) expressed in HEK293 cells; type: cell-based
Melanocortin receptor 4 [7] = target: T2, Melanocortin receptor 4; experiment: Stimulation of intracellular cAMP levels in CHO cells expressing human Melanocortin-4 receptor; type: functional, cell-based
Melanocortin receptor 5 [8] = target: T1, Melanocortin receptor 5; experiment: Stimulation of intracellular cAMP levels in HEK293 cells expressing human melanocortin 5 receptor
Melanocortin receptor 3 [9] = target: T3, Melanocortin receptor 3; experiment: Stimulation of intracellular cAMP levels in HEK293 cells expressing human Melanocortin-3 receptor
[10] = target: Melanocortin receptor (M1 and M4) (Homo sapiens) (UniProt P32245+Q01726); experiment: Selectivity as ratio of binding affinity for human melanocortin 1 and melanocortin 4 receptors; type: protein assay
Homo sapiens = species: Homo sapiens; experiment: Selectivity as ratio of binding affinity for human melanocortin 1 and melanocortin 3 receptors

T1 sequence (P33032 whole entry): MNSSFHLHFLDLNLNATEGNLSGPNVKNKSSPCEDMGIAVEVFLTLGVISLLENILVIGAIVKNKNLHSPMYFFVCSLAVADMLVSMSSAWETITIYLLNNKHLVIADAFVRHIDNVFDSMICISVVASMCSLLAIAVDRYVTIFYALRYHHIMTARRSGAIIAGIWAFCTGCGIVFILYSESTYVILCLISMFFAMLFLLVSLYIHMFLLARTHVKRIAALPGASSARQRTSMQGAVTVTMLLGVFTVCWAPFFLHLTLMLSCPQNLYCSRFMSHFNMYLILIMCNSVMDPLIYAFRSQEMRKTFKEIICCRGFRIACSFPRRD

With `N=C(N)NCCC[C@@H]1NC(=O)[C@@H](Cc2ccc3ccccc3c2)NC(=O)[C@H](Cc2cnc[nH]2)NC(=O)c2ccccc2C(=O)NCCCC[C@@H](C(N)=O)NC(=O)[C@H](Cc2c[nH]c3ccccc23)NC1=O` the EC50 (Melanocortin receptor 5 [1]) was 640 nM, the Ki (Melanocortin receptor 4 [2]) was 57 nM and the EC50 (Melanocortin receptor 4 [3]) was over 10000 nM. It also gave an EC50 (Melanocortin receptor 3 [4]) of 18 nM, a Ki (Melanocortin receptor 5 [5]) of 5700 nM and a Ki (Melanocortin receptor 3 [6]) of 7.8 nM.
Compound `C[C@@H]1NC(=O)CCC(=O)NCCCC[C@H](C(N)=O)NC(=O)[C@@H](Cc2c[nH]c3ccccc23)NC(=O)[C@H](CCCN=C(N)N)NC(=O)[C@@H](Cc2ccccc2)NC1=O` has an ACT (Melanocortin receptor 4 [7]) of 35%, an ACT (Melanocortin receptor 5 [8]) of 0% and an ACT (Melanocortin receptor 3 [9]) of 19%.
Compound `N=C(N)NCCC[C@H](NC(=O)[C@@H](Cc1ccccc1)NC(=O)[C@H](Cc1cnc[nH]1)NC(=O)CCC(=O)O)C(=O)N[C@@H](Cc1c[nH]c2ccccc12)C(=O)N[C@@H](CCCCN)C(N)=O` has an EC50 (Melanocortin receptor 5 [1]) of 1100 nM, a Ki (Melanocortin receptor 4 [2]) of 630 nM and an EC50 (Melanocortin receptor 4 [3]) of 3000 nM. The EC50 (Melanocortin receptor 3 [4]) was 68 nM, the Ki (Melanocortin receptor 5 [5]) was 880 nM and the Ki (Melanocortin receptor 3 [6]) was 140 nM.
Compound `N=C(N)NCCC[C@@H]1NC(=O)[C@@H](Cc2ccccc2)NC(=O)[C@H](Cc2c[nH]cn2)NC(=O)CCCC(=O)NCCCC[C@H](C(N)=O)NC(=O)[C@@H](Cc2c[nH]c3ccccc23)NC1=O` has an ACT (Melanocortin receptor 4 [7]) of 100%, an ACT (Melanocortin receptor 5 [8]) of 0% and an ACT (Melanocortin receptor 3 [9]) of 100%.
`C[C@H]1NC(=O)[C@H](Cc2c[nH]cn2)NC(=O)CCC(=O)NCCCC[C@@H](C(N)=O)NC(=O)[C@H](Cc2c[nH]c3ccccc23)NC(=O)[C@H](CCCN=C(N)N)NC1=O` showed an EC50 (Melanocortin receptor 5 [1]; hek293) of over 10000 nM, an EC50 (Melanocortin receptor 4 [3]) of over 10000 nM and an EC50 (Melanocortin receptor 3 [4]; hek293) of over 10000 nM.
`N=C(N)NCCC[C@@H]1NC(=O)[C@@H](Cc2ccccc2)NC(=O)[C@H](Cc2c[nH]cn2)NC(=O)c2ccccc2C(=O)NCCCC[C@H](C(N)=O)NC(=O)[C@@H](Cc2c[nH]c3ccccc23)NC1=O` was tested, and the ACT (Melanocortin receptor 4 [7]) was 98%, the ACT (Melanocortin receptor 5 [8]) was 0% and the ACT (Melanocortin receptor 3 [9]) was 76%.
Compound `N=C(N)NCCC[C@@H]1NC(=O)[C@@H](Cc2ccc3ccccc3c2)NC(=O)[C@H](Cc2c[nH]cn2)NC(=O)c2ccccc2C(=O)NCCCC[C@H](C(N)=O)NC(=O)[C@@H](Cc2c[nH]c3ccccc23)NC1=O` has an ACT (Melanocortin receptor 4 [7]) of 0%, an ACT (Melanocortin receptor 5 [8]) of 56% and an ACT (Melanocortin receptor 3 [9]) of 36%.
In the case of `C[C@@H]1NC(=O)CCC(=O)NCCCC[C@@H](C(N)=O)NC(=O)[C@H](Cc2c[nH]c3ccccc23)NC(=O)[C@H](CCCN=C(N)N)NC(=O)[C@@H](Cc2ccccc2)NC1=O`, the EC50 (Melanocortin receptor 5 [1]) is reported as over 10000 nM, the Ki (Melanocortin receptor 4 [2]) is reported as 1700 nM and the EC50 (Melanocortin receptor 4 [3]) is reported as 22 nM. For the same compound, the EC50 (Melanocortin receptor 3 [4]) was 42 nM and the Ki (Melanocortin receptor 3 [6]) was 1400 nM.
In the case of `C[C@@H]1NC(=O)[C@@H](Cc2ccccc2)NC(=O)[C@H](Cc2c[nH]cn2)NC(=O)CCC(=O)NCCCC[C@H](C(N)=O)NC(=O)[C@@H](Cc2c[nH]c3ccccc23)NC1=O`, the ACT (Melanocortin receptor 4 [7]) is reported as 0%, the ACT (Melanocortin receptor 5 [8]) is reported as 0% and the ACT (Melanocortin receptor 3 [9]) is reported as 53%.
With `N=C(N)NCCC[C@@H]1NC(=O)[C@@H](Cc2ccccc2)NC(=O)[C@H](Cc2c[nH]cn2)NC(=O)CCCC(=O)NCCCC[C@@H](C(N)=O)NC(=O)[C@H](Cc2c[nH]c3ccccc23)NC1=O` the EC50 (Melanocortin receptor 5 [1]) was over 10000 nM, the Ki (Melanocortin receptor 4 [2]) was 670 nM and the EC50 (Melanocortin receptor 4 [3]) was 50 nM. It also gave an EC50 (Melanocortin receptor 3 [4]) of 75 nM, a Ki (Melanocortin receptor 5 [5]) of 3100 nM and a Ki (Melanocortin receptor 3 [6]) of 110 nM.
With `N=C(N)NCCC[C@@H]1NC(=O)[C@@H](Cc2ccccc2)NC(=O)[C@H](Cc2c[nH]cn2)NC(=O)CCC(=O)NCCCC[C@H](C(N)=O)NC(=O)[C@@H](Cc2c[nH]c3ccccc23)NC1=O` the ACT (Melanocortin receptor 4 [7]) was 100%, the ACT (Melanocortin receptor 5 [8]) was 67% and the ACT (Melanocortin receptor 3 [9]) was 95%. The Selectivity ratio [10] was 700 and the Selectivity ratio (Homo sapiens) was 52.5.
Work on `C[C@H]1NC(=O)[C@H](Cc2c[nH]cn2)NC(=O)CCC(=O)NCCCC[C@H](C(N)=O)NC(=O)[C@@H](Cc2c[nH]c3ccccc23)NC(=O)[C@H](CCCN=C(N)N)NC1=O` yielded an ACT (Melanocortin receptor 4 [7]) of 0%, an ACT (Melanocortin receptor 5 [8]) of 0% and an ACT (Melanocortin receptor 3 [9]) of 0%.
For `N=C(N)NCCC[C@@H]1NC(=O)[C@@H](Cc2ccccc2)NC(=O)[C@H](Cc2cnc[nH]2)NC(=O)c2ccccc2C(=O)NCCCC[C@@H](C(N)=O)NC(=O)[C@H](Cc2c[nH]c3ccccc23)NC1=O`, the EC50 (Melanocortin receptor 5 [1]) was over 5000 nM, the Ki (Melanocortin receptor 4 [2]) was 58 nM and the EC50 (Melanocortin receptor 4 [3]) was 70 nM. It also gave an EC50 (Melanocortin receptor 3 [4]) of 13 nM and a Ki (Melanocortin receptor 3 [6]) of 280 nM.
For `NCCCC[C@H](NC(=O)[C@H](Cc1c[nH]c2ccccc12)NC(=O)[C@H](CCCN=C(N)N)NC(=O)[C@@H](Cc1ccccc1)NC(=O)[C@H](Cc1c[nH]cn1)NC(=O)CCC(=O)O)C(N)=O`, the ACT (Melanocortin receptor 4 [7]) was 26.5%, the ACT (Melanocortin receptor 5 [8]) was 100% and the ACT (Melanocortin receptor 3 [9]) was 100%.
For `N=C(N)NCCC[C@@H]1NC(=O)[C@@H](Cc2ccc3ccccc3c2)NC(=O)[C@H](Cc2c[nH]cn2)NC(=O)CCC(=O)NCCCC[C@H](C(N)=O)NC(=O)[C@@H](Cc2c[nH]c3ccccc23)NC1=O`, the ACT (Melanocortin receptor 4 [7]) was 35%, the ACT (Melanocortin receptor 5 [8]) was 100% and the ACT (Melanocortin receptor 3 [9]) was 88%.
`N=C(N)NCCC[C@@H]1NC(=O)[C@@H](Cc2ccc3ccccc3c2)NC(=O)[C@H](Cc2c[nH]cn2)NC(=O)CCC(=O)NCCCC[C@@H](C(N)=O)NC(=O)[C@H](Cc2c[nH]c3ccccc23)NC1=O` was tested, and the EC50 (Melanocortin receptor 5 [1]) was 150 nM, the Ki (Melanocortin receptor 4 [2]) was 87 nM and the EC50 (Melanocortin receptor 4 [3]) was 260 nM. It also gave an EC50 (Melanocortin receptor 3 [4]) of 70 nM, a Ki (Melanocortin receptor 5 [5]) of 140 nM and a Ki (Melanocortin receptor 3 [6]) of 12.1 nM.
In the case of `N=C(N)NCCC[C@H]1NC(=O)[C@H](Cc2ccccc2)NC(=O)[C@H]2CCCN2C(=O)CCC(=O)NCCCC[C@@H](C(N)=O)NC(=O)[C@H](Cc2c[nH]c3ccccc23)NC1=O`, the ACT (Melanocortin receptor 4 [7]) is reported as 60.5%, the ACT (Melanocortin receptor 5 [8]) is reported as 100% and the ACT (Melanocortin receptor 3 [9]) is reported as 21%.
`C[C@@H]1NC(=O)[C@@H](Cc2ccccc2)NC(=O)[C@H](Cc2cnc[nH]2)NC(=O)CCC(=O)NCCCC[C@@H](C(N)=O)NC(=O)[C@H](Cc2c[nH]c3ccccc23)NC1=O` showed an EC50 (Melanocortin receptor 5 [1]) of over 10000 nM, an EC50 (Melanocortin receptor 4 [3]) of over 1000 nM and an EC50 (Melanocortin receptor 3 [4]) of 1000 nM. The Ki (Melanocortin receptor 3 [6]) was 370 nM.
In the case of `N=C(N)NCCC[C@@H]1NC(=O)[C@@H](Cc2ccc3ccccc3c2)NC(=O)[C@H](Cc2cnc[nH]2)NC(=O)CCCC(=O)NCCCC[C@@H](C(N)=O)NC(=O)[C@H](Cc2c[nH]c3ccccc23)NC1=O`, the EC50 (Melanocortin receptor 5 [1]) is reported as 1.01 nM, the Ki (Melanocortin receptor 4 [2]) is reported as 220 nM and the EC50 (Melanocortin receptor 4 [3]) is reported as 1200 nM. It also gave an EC50 (Melanocortin receptor 3 [4]) of over 10000 nM, a Ki (Melanocortin receptor 5 [5]) of 26 nM and a Ki (Melanocortin receptor 3 [6]) of 5.9 nM.
For `N=C(N)NCCC[C@@H]1NC(=O)[C@@H](Cc2ccc3ccccc3c2)NC(=O)[C@H](Cc2c[nH]cn2)NC(=O)CCCC(=O)NCCCC[C@H](C(N)=O)NC(=O)[C@@H](Cc2c[nH]c3ccccc23)NC1=O`, the ACT (Melanocortin receptor 4 [7]) was 22.8%, the ACT (Melanocortin receptor 5 [8]) was 81% and the ACT (Melanocortin receptor 3 [9]) was 0%.
With `N=C(N)NCCC[C@@H]1NC(=O)[C@@H](Cc2ccccc2)NC(=O)[C@H](Cc2c[nH]cn2)NC(=O)CCC(=O)NCCCC[C@@H](C(N)=O)NC(=O)[C@H](Cc2c[nH]c3ccccc23)NC1=O` the EC50 (Melanocortin receptor 5 [1]) was 560 nM, the Ki (Melanocortin receptor 4 [2]) was 5.7 nM and the EC50 (Melanocortin receptor 4 [3]) was 1.6 nM. The EC50 (Melanocortin receptor 3 [4]) was 70 nM, the Ki (Melanocortin receptor 5 [5]) was 660 nM and the Ki (Melanocortin receptor 3 [6]) was 77 nM.
`N=C(N)NCCC[C@@H]1NC(=O)[C@@H](Cc2ccccc2)NC(=O)[C@@H]2CCCN2C(=O)CCC(=O)NCCCC[C@@H](C(N)=O)NC(=O)[C@H](Cc2c[nH]c3ccccc23)NC1=O` showed an EC50 (Melanocortin receptor 5 [1]; hek293) of 1300 nM, a Ki (Melanocortin receptor 4 [2]) of 190 nM and an EC50 (Melanocortin receptor 4 [3]) of 2300 nM. The EC50 (Melanocortin receptor 3 [4]; hek293) was 790 nM, the Ki (Melanocortin receptor 5 [5]; hek293) was 990 nM and the Ki (Melanocortin receptor 3 [6]; hek293) was 390 nM.
